# Measurements of several laboratories.
# Lines come from different studies, so protocols differ.
Compound,target or system,assay,system,conditions,quantity,result
CC(C)(N)CNC(=O)O[C@H]1CCC[C@@]2(C1)OOC1(O2)C2CC3CC(C2)CC1C3 (stereo partly drawn),,,"male CD-1 mouse, plasma","intravenous, 3 mg/kg",MRT(0-inf),32.5 min
COc1ccc([C@@]23Oc4cc(OC)cc(OC)c4[C@@]24NC(C)=N[C@@]4(O)[C@H](C(=O)N(C)OC)[C@H]3c2ccccc2)cc1,,metabolic stability,"human, liver microsomes",,half-life,120 min
CNC(C)Cc1ccc2c(c1)OCO2 (stereo not drawn),,metabolic stability,"human, liver microsomes",0.5 µM,half-life,> 150 min
Cn1cc2c3c1C(=O)C(N)=CC3=[N+](C)CC2,HepG2,"cell growth or viability, MTT",,72 h,CC50,1 µM
CN1CCN(S(=O)(=O)c2cc([N+](=O)[O-])ccc2N(CCOS(C)(=O)=O)CCOS(C)(=O)=O)CC1,,,"female SCID mouse, plasma","intraperitoneal, 25 mg/kg",MRT(0-inf),25.2 min
Cn1cc2c3c1C(=O)C(N)=CC3=NCC2,HepG2,"cell growth or viability, MTT",,72 h,CC50,2 µM
CNC(C)Cc1ccc2n[se]nc2c1 (stereo not drawn),,metabolic stability,"human, liver microsomes",0.5 µM,half-life,> 150 min
COCC1=N[C@@]2(O)[C@H](C(=O)N(C)OC)[C@@H](c3ccccc3)[C@]3(c4ccc(OC)cc4)Oc4cc(OC)cc(OC)c4[C@]23N1,,metabolic stability,"human, liver microsomes","1 µM, pH 7.4",half-life,24.8 min
NCCNC(=O)O[C@H]1CCC[C@@]2(C1)OOC1(O2)C2CC3CC(C2)CC1C3 (stereo partly drawn),,,"male CD-1 mouse, plasma","intravenous, 3 mg/kg",MRT(0-inf),35.2 min
